Assay results of several laboratories.
Each line is one published result; the experiments were not run side by side.
ADRA1B: Alpha-1B adrenergic receptor (ADRA1B, Homo sapiens, UniProt P35368)
PARP3: Protein mono-ADP-ribosyltransferase PARP3 (PARP3, Homo sapiens, UniProt Q9Y6F1)
MMP1: Interstitial collagenase (MMP1, Homo sapiens, UniProt P03956)
Mapk1: Mitogen-activated protein kinase 1 (Mapk1, Mus musculus, UniProt P63085)

Compound	target	test	test system	conditions	inhibition
CN(C)C1CCN(CC#Cc2nn(C3CCCC3)c3nc(NCc4ccccc4)ncc23)C1 (stereo not drawn)	Interleukin-1 receptor-associated kinase 1 (IRAK1, Homo sapiens, UniProt P51617)	enzyme activity, inhibitor, FRET	–	1 µM	13%
Oc1cccc(Nc2nc(-c3ccc(F)cc3F)cs2)c1	ADRA1B	cell-free assay	–	10 µM	16.4%
N#Cc1cc(Cn2c(N3CCCC3)nc3ccccc32)ccc1F	ADRA1B	ligand displacement	–	10 µM	-7.54%
Ic1cccc2cnccc12	PARP3	enzyme activity, inhibitor	–	10 µM	7%
O=C1C=Cc2occ(C(=O)c3ccccc3)c2C1=O	MMP1	enzyme activity, inhibitor	–	100 µM	≤ 0%
CCN(CC)CCNC(=O)c1c(C)[nH]c(/C=C2\C(=O)Nc3ccc(F)cc32)c1C	Mapk1	enzyme activity, inhibitor	–	0.3 µM	-16%
Cn1cnc(Br)c1C1=CN(c2ncnc3[nH]cnc23)CCS1	Myosin-IIIa (MYO3A, Homo sapiens, UniProt Q8NEV4)	enzyme activity, inhibitor, radiometric	–	50 nM	19.3%
O=C1NCCCc2ccc(F)cc21	PARP3	enzyme activity, inhibitor	–	10 µM	63%
COc1cc(CCN2CCN(CCCc3ccccc3)CC2)ccc1O	Sodium-dependent dopamine transporter (Slc6a3, Mus musculus, UniProt Q61327)	ligand displacement, radioligand	–	10 µM, cell membranes	20%
O=C(c1ccc(Cl)cc1)N(Cc1ccccc1)C1CCCCC1	ADRA1B	cell-free assay	–	10 µM	11.3%
Cc1ccc(Nc2nccc(N(C)c3ccc4c(C)n(C)nc4c3)n2)cc1S(N)(=O)=O	Mapk1	enzyme activity, inhibitor	–	0.3 µM	-2%
O=C(O)Cc1ccccc1Nc1c(F)cccc1Cl	Prostaglandin G/H synthase 2 (Ptgs2, Mus musculus, UniProt Q05769)	enzyme activity, inhibitor	–	10 µM, with preincubation	25%
CNC(=O)c1cc2c(Oc3ccc(NC(=O)C4(C(=O)Nc5ccc(F)cc5)CC4)cc3)ccnc2cc1OC	Hepatocyte growth factor receptor (MET, Homo sapiens, UniProt P08581)	enzyme activity, inhibitor, radiometric	–	1 µM	99%
CCN1CCN(Cc2ccc(NC(=O)c3ccc(C)c(Oc4ccnc5[nH]ccc45)c3)cc2C(F)(F)F)CC1	Microtubule-associated serine/threonine-protein kinase 4 (MAST4, Homo sapiens, UniProt O15021)	target engagement in cells, inhibitor, chemoproteomics	Huh-7	1 µM	-11.5%
COc1cc2c(cc1OC)-c1nnnn1CCC2	PARP3	enzyme activity, inhibitor	–	10 µM	45%
O=C(O)c1ncccc1O	MMP1	enzyme activity, inhibitor, fluorescence	–	1 mM	~50%
O=C1CCNC(=O)c2cc(Cl)c(Cl)cc21	PARP3	enzyme activity, inhibitor	–	10 µM	85%
CC/C(=N\NC(=O)C(C)Nc1ccccc1)c1ccc(O)c(C)c1O (stereo not drawn)	cAMP-dependent protein kinase catalytic subunit gamma (PRKACG, Homo sapiens, UniProt P22612)	enzyme activity, inhibitor	–	0.1 µM	34.9%
